Settings in all cases: stereoisomer not certain
The target in one assay is T1, UniProt Q8VF43.
T1 sequence (whole entry): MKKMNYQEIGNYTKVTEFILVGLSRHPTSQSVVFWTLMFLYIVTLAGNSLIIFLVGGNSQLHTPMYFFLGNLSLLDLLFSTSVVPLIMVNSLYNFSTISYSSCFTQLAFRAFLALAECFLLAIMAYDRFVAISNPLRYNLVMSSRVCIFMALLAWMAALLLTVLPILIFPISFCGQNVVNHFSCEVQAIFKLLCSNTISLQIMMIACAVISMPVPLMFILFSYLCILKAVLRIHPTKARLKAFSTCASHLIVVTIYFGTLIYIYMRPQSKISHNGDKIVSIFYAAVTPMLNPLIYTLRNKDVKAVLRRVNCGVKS
The method in brief: (§1)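 Transient luciferase assays in mammalian cell lines were common, though methods varied by source. The values come from published papers and their supplementary material, with extra details from the original authors when needed. Responsive refers to a measured signal the original authors judged statistically different from baseline, and non-responsive (inactive) to the remainder.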

A further assay concerns the target T2, UniProt Q8VF52.
T2 sequence (whole entry): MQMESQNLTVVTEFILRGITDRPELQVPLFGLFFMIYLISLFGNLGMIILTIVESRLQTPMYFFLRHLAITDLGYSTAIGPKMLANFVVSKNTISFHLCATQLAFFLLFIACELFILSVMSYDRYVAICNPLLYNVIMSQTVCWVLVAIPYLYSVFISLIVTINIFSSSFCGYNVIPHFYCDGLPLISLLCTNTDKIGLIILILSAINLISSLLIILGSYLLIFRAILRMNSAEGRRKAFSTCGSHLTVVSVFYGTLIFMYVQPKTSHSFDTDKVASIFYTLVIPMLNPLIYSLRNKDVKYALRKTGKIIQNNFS
Put shortly: as §1

The target of a further assay is T3, UniProt Q8VFM8.
T3 sequence (whole entry): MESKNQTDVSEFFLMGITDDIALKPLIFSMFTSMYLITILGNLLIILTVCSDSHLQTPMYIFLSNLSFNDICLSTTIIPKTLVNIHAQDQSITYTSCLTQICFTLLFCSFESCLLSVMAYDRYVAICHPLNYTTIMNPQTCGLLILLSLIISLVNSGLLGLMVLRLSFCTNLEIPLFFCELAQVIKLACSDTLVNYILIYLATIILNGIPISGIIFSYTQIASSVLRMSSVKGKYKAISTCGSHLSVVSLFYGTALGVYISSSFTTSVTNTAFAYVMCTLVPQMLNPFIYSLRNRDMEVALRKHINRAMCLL
Put shortly: as §1

The target in the next assay is T4, UniProt Q8VFP5.
T4 sequence (whole entry): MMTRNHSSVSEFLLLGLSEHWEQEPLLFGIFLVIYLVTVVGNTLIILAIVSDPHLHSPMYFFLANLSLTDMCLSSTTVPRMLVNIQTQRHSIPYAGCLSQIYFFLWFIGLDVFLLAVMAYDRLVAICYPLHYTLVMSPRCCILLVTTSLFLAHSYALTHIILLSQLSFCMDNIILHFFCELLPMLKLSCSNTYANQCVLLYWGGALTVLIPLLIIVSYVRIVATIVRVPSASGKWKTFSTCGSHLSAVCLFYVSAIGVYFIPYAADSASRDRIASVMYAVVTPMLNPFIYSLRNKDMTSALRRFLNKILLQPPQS
Put shortly:
as §1

The next assay concerns the target T5, UniProt Q8VG01.
T5 sequence (whole entry): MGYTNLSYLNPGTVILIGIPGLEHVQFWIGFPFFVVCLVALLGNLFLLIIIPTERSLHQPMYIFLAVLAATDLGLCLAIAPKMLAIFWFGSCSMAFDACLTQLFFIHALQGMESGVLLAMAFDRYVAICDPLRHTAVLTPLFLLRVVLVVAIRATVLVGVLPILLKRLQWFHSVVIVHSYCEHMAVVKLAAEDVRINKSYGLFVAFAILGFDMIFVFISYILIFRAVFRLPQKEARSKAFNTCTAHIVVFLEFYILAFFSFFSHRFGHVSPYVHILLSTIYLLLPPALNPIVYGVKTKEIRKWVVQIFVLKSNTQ
Put shortly: as §1

For a further assay, the target named is T6, UniProt Q8VF24.
T6 sequence (whole entry): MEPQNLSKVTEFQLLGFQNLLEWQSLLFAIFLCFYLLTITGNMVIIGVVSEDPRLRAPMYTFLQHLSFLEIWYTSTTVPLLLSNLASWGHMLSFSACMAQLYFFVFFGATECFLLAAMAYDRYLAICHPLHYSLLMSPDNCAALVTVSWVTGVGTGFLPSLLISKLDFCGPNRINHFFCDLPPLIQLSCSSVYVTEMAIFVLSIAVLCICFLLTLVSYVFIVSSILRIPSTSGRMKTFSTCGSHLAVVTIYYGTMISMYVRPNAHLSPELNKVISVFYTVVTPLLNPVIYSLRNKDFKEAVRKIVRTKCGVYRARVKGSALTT
The method in brief: as §1

Another assay addresses T7, UniProt Q8VF44.
T7 sequence (whole entry): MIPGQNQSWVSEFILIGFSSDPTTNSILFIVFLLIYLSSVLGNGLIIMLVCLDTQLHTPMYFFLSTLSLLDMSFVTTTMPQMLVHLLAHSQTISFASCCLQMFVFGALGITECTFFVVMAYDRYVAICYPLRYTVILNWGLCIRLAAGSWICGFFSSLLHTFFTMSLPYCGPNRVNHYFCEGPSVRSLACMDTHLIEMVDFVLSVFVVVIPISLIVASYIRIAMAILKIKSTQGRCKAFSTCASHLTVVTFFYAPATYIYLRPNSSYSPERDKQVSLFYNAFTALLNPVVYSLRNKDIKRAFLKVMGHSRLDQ
Put shortly: as §1

The next assay deals with T8, UniProt Q8VFG6.
T8 sequence (whole entry): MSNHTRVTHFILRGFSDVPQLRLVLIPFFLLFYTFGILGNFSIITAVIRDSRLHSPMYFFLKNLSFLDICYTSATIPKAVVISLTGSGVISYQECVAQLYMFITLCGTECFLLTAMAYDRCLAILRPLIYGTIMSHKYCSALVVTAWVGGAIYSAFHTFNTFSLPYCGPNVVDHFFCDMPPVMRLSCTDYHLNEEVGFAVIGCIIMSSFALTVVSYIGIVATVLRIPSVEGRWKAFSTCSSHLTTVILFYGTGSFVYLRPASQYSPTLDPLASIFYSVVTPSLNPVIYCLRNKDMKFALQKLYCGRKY
Put shortly:
as §1

The target of a further assay is T9, UniProt Q8VFZ6.
T9 sequence (whole entry): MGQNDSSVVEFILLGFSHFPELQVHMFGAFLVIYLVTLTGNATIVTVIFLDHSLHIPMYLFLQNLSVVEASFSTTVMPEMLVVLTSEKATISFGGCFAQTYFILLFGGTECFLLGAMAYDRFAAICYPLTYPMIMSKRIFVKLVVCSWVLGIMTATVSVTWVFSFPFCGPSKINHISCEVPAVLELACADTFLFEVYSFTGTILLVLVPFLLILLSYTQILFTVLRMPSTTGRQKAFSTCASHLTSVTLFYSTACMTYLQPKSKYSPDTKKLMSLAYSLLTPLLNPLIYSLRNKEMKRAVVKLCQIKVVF
Put shortly:
as §1

The next assay concerns the target T10, UniProt Q8VG22.
T10 sequence (whole entry): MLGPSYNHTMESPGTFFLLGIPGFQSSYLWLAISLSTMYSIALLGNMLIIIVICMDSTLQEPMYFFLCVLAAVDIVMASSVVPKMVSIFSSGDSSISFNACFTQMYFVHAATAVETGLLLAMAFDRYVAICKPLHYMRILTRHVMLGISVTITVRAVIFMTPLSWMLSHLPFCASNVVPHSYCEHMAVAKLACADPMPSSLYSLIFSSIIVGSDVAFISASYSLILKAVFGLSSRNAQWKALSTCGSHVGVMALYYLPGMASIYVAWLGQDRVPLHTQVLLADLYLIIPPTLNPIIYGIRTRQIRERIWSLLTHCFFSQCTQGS
Put shortly: as §1
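Also: active if original authors judged signal statistically different from baseline.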

As for `CCc1ncc(C)nc1CC`, the “odorant receptor agonist call” value with UniProt Q8VF43, in the assay with UniProt Q8VF52, with UniProt Q8VFM8, in the assay with UniProt Q8VFP5 and with UniProt Q8VG01 was “inactive” throughout.
Regarding `CCSSCC`, the “odorant receptor agonist call” value with UniProt Q8VF43, in the assay with UniProt Q8VF52, in the assay with UniProt Q8VFM8, with UniProt Q8VFP5 and with UniProt Q8VG01 was “inactive” in each case.
In the case of `CCC=CCCCCC=O`, the “odorant receptor agonist call” value with UniProt Q8VF43, with UniProt Q8VF52, in the assay with UniProt Q8VFM8 and with UniProt Q8VFP5 was “inactive” in each case. Moreover, the “odorant receptor agonist call” value with UniProt Q8VG01 was “active”.
As to `CC(=O)OCC=C(C)C`, the “odorant receptor agonist call” value in the assay with UniProt Q8VF24, with UniProt Q8VF43, with UniProt Q8VF44, with UniProt Q8VF52, in the assay with UniProt Q8VFG6 and with UniProt Q8VFM8 was “inactive” throughout. Also, the “odorant receptor agonist call” value with UniProt Q8VFP5, in the assay with UniProt Q8VFZ6, with UniProt Q8VG01 and in the assay with UniProt Q8VG22 was “inactive” each time.
In the case of `Cc1ccccc1OC(=O)C(C)C`, the “odorant receptor agonist call” value with UniProt Q8VF43, with UniProt Q8VF52, with UniProt Q8VFM8, in the assay with UniProt Q8VFP5 and with UniProt Q8VG01 was “inactive” in each case.
`CC12CCC(CC1=O)C2(C)C` (stereo not given): the “odorant receptor agonist call” value in the assay with UniProt Q8VF24 and in the assay with UniProt Q8VF52 was “active” each time. The “odorant receptor agonist call” value with UniProt Q8VF43, with UniProt Q8VF44, in the assay with UniProt Q8VFG6, with UniProt Q8VFM8, in the assay with UniProt Q8VFP5 and with UniProt Q8VFZ6 was “inactive” each time. Moreover, the “odorant receptor agonist call” value with UniProt Q8VG01 and in the assay with UniProt Q8VG22 was “inactive” in each case.
As for `C=CC(C)=CCC=C(C)CCC=C(C)C`, the “odorant receptor agonist call” value with UniProt Q8VF43, with UniProt Q8VF52, with UniProt Q8VFM8, with UniProt Q8VFP5 and with UniProt Q8VG01 was “inactive” in each case.
As to `CCCCCCCOC(=O)C(C)C`, the “odorant receptor agonist call” value with UniProt Q8VF43, in the assay with UniProt Q8VF52, with UniProt Q8VFM8, in the assay with UniProt Q8VFP5 and in the assay with UniProt Q8VG01 was “inactive” throughout.
For `O=C(O)CCCCCCCCC(=O)O`, the “odorant receptor agonist call” value in the assay with UniProt Q8VF43, with UniProt Q8VF52, with UniProt Q8VFM8, with UniProt Q8VFP5 and with UniProt Q8VG01 was “inactive” throughout.
On to `CCCCCOC(=O)CCC`, for which the “odorant receptor agonist call” value with UniProt Q8VF43, with UniProt Q8VF52, with UniProt Q8VFM8, in the assay with UniProt Q8VFP5 and with UniProt Q8VG01 was “inactive” throughout.
In the case of `CC(C)=C1CCC(C)CC1=O` (stereo not given), the “odorant receptor agonist call” value with UniProt Q8VF43, in the assay with UniProt Q8VF52, in the assay with UniProt Q8VFM8, with UniProt Q8VFP5 and with UniProt Q8VG01 was “inactive” throughout.
Turning to `CCC(C)O` (stereo not given), the “odorant receptor agonist call” value in the assay with UniProt Q8VF43, with UniProt Q8VF52, in the assay with UniProt Q8VFM8, with UniProt Q8VFP5 and with UniProt Q8VG01 was “inactive” each time.
In the case of `C=C(CC)CCCC(C)(C)O`, the “odorant receptor agonist call” value with UniProt Q8VF43, with UniProt Q8VF52, in the assay with UniProt Q8VFM8, with UniProt Q8VFP5 and with UniProt Q8VG01 was “inactive” throughout.
`Cc1ccc(OC(=O)C(C)C)cc1`: the “odorant receptor agonist call” value with UniProt Q8VF43, with UniProt Q8VF52, with UniProt Q8VFM8, with UniProt Q8VFP5 and with UniProt Q8VG01 was “inactive” in each case.
On to `COc1nccnc1C(C)C`, for which the “odorant receptor agonist call” value with UniProt Q8VF43, with UniProt Q8VF52, with UniProt Q8VFM8, in the assay with UniProt Q8VFP5 and with UniProt Q8VG01 was “inactive” in each case.
With `CCCCCCC=CC=O`, the “odorant receptor agonist call” value with UniProt Q8VF43, with UniProt Q8VF52, in the assay with UniProt Q8VFM8, in the assay with UniProt Q8VFP5 and with UniProt Q8VG01 was “inactive” each time.
Regarding `O=C(O)C1CCC1`, the “odorant receptor agonist call” value in the assay with UniProt Q8VF43, with UniProt Q8VF52, in the assay with UniProt Q8VFM8, with UniProt Q8VFP5 and with UniProt Q8VG01 was “inactive” in each case.
Regarding `OCCCCCCCCCO`, the “odorant receptor agonist call” value with UniProt Q8VF43, with UniProt Q8VF52, in the assay with UniProt Q8VFM8, with UniProt Q8VFP5 and with UniProt Q8VG01 was “inactive” each time.

The values above are taken from the M2OR odorant receptor database.
